From ChEMBL document CHEMBL4813998, “Structural simplification of evodiamine: Discovery of novel tetrahydro-β-carboline derivatives as potent antitumor agents” (Bioorg Med Chem Lett, 2021) come the findings set out here.

The source made the active and inactive calls. The calls are words filed in the database; no cut-off is given here.

System in the first assay: not listed separately
Description: Antiproliferative activity against human MDA-MB-231 cells assessed as growth inhibition by CCK8 assay. Type of assay: functional, cell-based, Epithelial cell. The settings on record: Homo sapiens, Epithelial cell. For orientation: Tetrazolium assays rely on reduction of a dye to a coloured formazan, in cell work by metabolically active cells.
What is called IC50 is the midpoint of a concentration-inhibition curve. For the compound `COc1ccc2[nH]c3c(c2c1)CCN(C(=O)c1ccccc1)C3c1ccc(C)cc1` (stereo not given), the IC50 was determined as 22.2 µM.

As for `O=C(c1ccccc1)N1CCc2c([nH]c3ccc(O)cc23)C1c1ccccc1` (stereo not given), the IC50 is more than 100 µM.

Turning to `CN1c2ccccc2C(=O)N2CCc3c([nH]c4ccccc34)[C@H]21`, the IC50 was found to be 49 µM.

In the case of `COc1ccc2[nH]c3c(c2c1)CCN(C(=O)c1ccc(Cl)cc1)C3c1ccccc1` (stereo not given), the IC50 is 1.11 µM.

`O=C(c1ccccc1)N1CCc2c([nH]c3ccccc23)C1`: the IC50 amounted to 45.4 µM.

With `O=C(c1cccc(F)c1)N1CCc2c([nH]c3ccccc23)C1c1ccccc1` (stereo not given), the IC50 was found to be 57.6 µM.

With `O=C(c1ccccc1)N1CCc2c([nH]c3ccccc23)C1c1ccccc1` (stereo not given), the IC50 worked out at 51.2 µM.

For `COc1ccc2[nH]c3c(c2c1)CCN(C(=O)c1ccccc1)C3c1cccc(Br)c1` (stereo not given), the IC50 was 40.8 µM.

In the case of `COc1ccc2[nH]c3c(c2c1)CCN(C(=O)c1ccccc1)C3c1ccccc1Cl` (stereo not given), the IC50 was more than 100 µM.

Consider `COc1ccc2[nH]c3c(c2c1)CCN(C(=O)c1ccc(F)cc1)C3c1ccccc1` (stereo not given), for which the IC50 was determined as 1.24 µM.

Regarding `COc1ccc2[nH]c3c(c2c1)CCN(C(=O)c1cccc(F)c1)C3c1ccccc1` (stereo not given), the IC50 came out at 3.28 µM.

Turning to `COc1ccc2[nH]c3c(c2c1)CCN(C(=O)c1ccccc1F)C3c1ccccc1` (stereo not given), the IC50 is 62.4 µM.

The same assay, now with this note: epithelial cell.
On to `COc1ccc2[nH]c3c(c2c1)CCN(C(=O)CCc1ccccc1)C3c1ccc(Cl)c(Cl)c1` (single isomer, unassigned; (+)), for which the IC50 came out at 0.042 µM.

Regarding `COc1ccc2[nH]c3c(c2c1)CCN(C(=O)CCc1ccccc1)C3c1ccc(Cl)c(Cl)c1` (single isomer, unassigned; (-)), the IC50 was more than 50 µM.

System in another assay: not listed separately
Put plainly: Antiproliferative activity against human HCT116 cells assessed as growth inhibition by CCK8 assay. The class given is functional, cell-based, Epithelial cell. The settings on record: Homo sapiens, Epithelial cell.
`COc1ccc2[nH]c3c(c2c1)CCN(C(=O)c1ccccc1)C3c1ccc(C)cc1` (stereo not given): the IC50 stood at 6.45 µM.

For the compound `O=C(c1ccccc1)N1CCc2c([nH]c3ccc(O)cc23)C1c1ccccc1` (stereo not given), the half-inhibitory concentration (IC50) stood at 20.9 µM.

On to `CN1c2ccccc2C(=O)N2CCc3c([nH]c4ccccc34)[C@H]21`, for which the IC50 was 19.6 µM.

As for `COc1ccc2[nH]c3c(c2c1)CCN(C(=O)c1ccc(Cl)cc1)C3c1ccccc1` (stereo not given), the IC50 was 5.56 µM.

As to `O=C(c1ccccc1)N1CCc2c([nH]c3ccccc23)C1`, the IC50 was 21.4 µM.

Take `O=C(c1cccc(F)c1)N1CCc2c([nH]c3ccccc23)C1c1ccccc1` (stereo not given): the IC50 is 32.5 µM.

As to `O=C(c1ccccc1)N1CCc2c([nH]c3ccccc23)C1c1ccccc1` (stereo not given), the IC50 worked out at 57.9 µM.

`COc1ccc2[nH]c3c(c2c1)CCN(C(=O)c1ccccc1)C3c1cccc(Br)c1` (stereo not given): the IC50 came to 3.24 µM.

On to `COc1ccc2[nH]c3c(c2c1)CCN(C(=O)c1ccccc1)C3c1ccccc1Cl` (stereo not given), for which the IC50 was 6.73 µM.

On to `COc1ccc2[nH]c3c(c2c1)CCN(C(=O)c1ccc(F)cc1)C3c1ccccc1` (stereo not given), for which the IC50 was 1.73 µM.

Regarding `COc1ccc2[nH]c3c(c2c1)CCN(C(=O)c1cccc(F)c1)C3c1ccccc1` (stereo not given), the IC50 was 4.8 µM.

Consider `COc1ccc2[nH]c3c(c2c1)CCN(C(=O)c1ccccc1F)C3c1ccccc1` (stereo not given), for which the IC50 is 6.18 µM.

The same assay, now with this note: epithelial cell.
As for `COc1ccc2[nH]c3c(c2c1)CCN(C(=O)CCc1ccccc1)C3c1ccc(Cl)c(Cl)c1` (single isomer, unassigned; (+)), the IC50 worked out at 0.13 µM.

On to `COc1ccc2[nH]c3c(c2c1)CCN(C(=O)CCc1ccccc1)C3c1ccc(Cl)c(Cl)c1` (single isomer, unassigned; (-)), for which the IC50 came out at 17.7 µM.

In a further assay the target is DNA topoisomerase 2-alpha (Homo sapiens) (UniProt P11388). Put plainly: Inhibition of TOP2 (unknown origin) assessed as fractured DNA fragments using supercoiled plasmid DNA at 250 uM.
Chain of DNA topoisomerase 2-alpha (Homo sapiens) (P11388 whole entry, the tested form may be a part): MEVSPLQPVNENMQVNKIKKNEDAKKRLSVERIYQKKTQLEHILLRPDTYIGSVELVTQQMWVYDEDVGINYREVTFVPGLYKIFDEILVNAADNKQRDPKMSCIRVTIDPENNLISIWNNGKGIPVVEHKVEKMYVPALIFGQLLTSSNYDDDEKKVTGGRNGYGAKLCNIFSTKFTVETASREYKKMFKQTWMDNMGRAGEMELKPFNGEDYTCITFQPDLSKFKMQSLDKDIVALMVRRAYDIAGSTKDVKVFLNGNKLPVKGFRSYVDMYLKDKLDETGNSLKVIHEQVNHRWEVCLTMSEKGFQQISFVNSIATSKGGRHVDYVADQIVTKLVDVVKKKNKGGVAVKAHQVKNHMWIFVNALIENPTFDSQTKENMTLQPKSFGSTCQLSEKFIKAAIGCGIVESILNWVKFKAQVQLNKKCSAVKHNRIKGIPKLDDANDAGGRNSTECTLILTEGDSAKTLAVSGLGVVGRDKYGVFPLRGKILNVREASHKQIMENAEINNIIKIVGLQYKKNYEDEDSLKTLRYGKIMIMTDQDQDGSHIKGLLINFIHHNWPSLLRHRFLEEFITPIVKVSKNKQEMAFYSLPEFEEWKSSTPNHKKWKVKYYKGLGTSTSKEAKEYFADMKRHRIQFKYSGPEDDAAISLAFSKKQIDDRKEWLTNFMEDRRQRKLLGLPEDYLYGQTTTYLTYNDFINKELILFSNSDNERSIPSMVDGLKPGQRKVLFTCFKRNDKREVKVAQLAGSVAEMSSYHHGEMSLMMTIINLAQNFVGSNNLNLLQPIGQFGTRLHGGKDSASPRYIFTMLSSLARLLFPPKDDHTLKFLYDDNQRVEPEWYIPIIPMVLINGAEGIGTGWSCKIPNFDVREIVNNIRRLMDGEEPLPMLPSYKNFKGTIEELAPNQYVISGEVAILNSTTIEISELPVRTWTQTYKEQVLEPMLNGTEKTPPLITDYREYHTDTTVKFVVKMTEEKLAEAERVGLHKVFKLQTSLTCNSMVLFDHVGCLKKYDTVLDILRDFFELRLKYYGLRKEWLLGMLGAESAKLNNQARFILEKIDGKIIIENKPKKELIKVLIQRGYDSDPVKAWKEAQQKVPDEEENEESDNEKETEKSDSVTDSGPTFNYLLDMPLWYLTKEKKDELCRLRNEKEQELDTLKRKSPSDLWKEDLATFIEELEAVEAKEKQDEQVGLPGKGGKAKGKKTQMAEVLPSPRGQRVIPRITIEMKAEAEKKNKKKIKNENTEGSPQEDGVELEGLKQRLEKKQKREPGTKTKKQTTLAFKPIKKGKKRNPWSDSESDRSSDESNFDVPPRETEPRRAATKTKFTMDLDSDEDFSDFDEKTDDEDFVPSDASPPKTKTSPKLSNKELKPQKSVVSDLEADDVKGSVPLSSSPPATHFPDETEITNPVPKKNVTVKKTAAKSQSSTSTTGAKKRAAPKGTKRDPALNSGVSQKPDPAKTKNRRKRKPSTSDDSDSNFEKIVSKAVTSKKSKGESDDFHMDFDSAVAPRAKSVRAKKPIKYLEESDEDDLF
Conditions: not given
A digest of the protocol: (§1)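 Purified Top2 was incubated with DNA and compounds at 250 μM and 100 μM. The read-out was the appearance of fractured DNA fragments, with etoposide as the positive control.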
Regarding `COc1cc([C@@H]2c3cc4c(cc3[C@@H](O[C@@H]3O[C@@H]5CO[C@@H](C)O[C@H]5[C@H](O)[C@H]3O)[C@H]3COC(=O)[C@H]23)OCO4)cc(OC)c1O`, the inhibition result is “Active”.

System in a further assay: not listed separately
Description: Antiproliferative activity against human A549 cells assessed as growth inhibition by CCK8 assay. Type of assay: functional, cell-based, Epithelial cell. As to conditions: Homo sapiens, Epithelial cell.
In the case of `COc1ccc2[nH]c3c(c2c1)CCN(C(=O)c1ccccc1)C3c1ccc(C)cc1` (stereo not given), the IC50 stood at 17.4 µM.

For the compound `O=C(c1ccccc1)N1CCc2c([nH]c3ccc(O)cc23)C1c1ccccc1` (stereo not given), the IC50 worked out at 19.3 µM.

`CN1c2ccccc2C(=O)N2CCc3c([nH]c4ccccc34)[C@H]21`: the concentration for half-maximal inhibition (IC50) was more than 100 µM.

Take `COc1ccc2[nH]c3c(c2c1)CCN(C(=O)c1ccc(Cl)cc1)C3c1ccccc1` (stereo not given): the half-inhibitory concentration (IC50) was 2.15 µM.

Take `O=C(c1ccccc1)N1CCc2c([nH]c3ccccc23)C1`: the concentration for half-maximal inhibition (IC50) is more than 100 µM.

Take `O=C(c1cccc(F)c1)N1CCc2c([nH]c3ccccc23)C1c1ccccc1` (stereo not given): the IC50 is more than 100 µM.

Regarding `O=C(c1ccccc1)N1CCc2c([nH]c3ccccc23)C1c1ccccc1` (stereo not given), the IC50 was more than 100 µM.

Turning to `COc1ccc2[nH]c3c(c2c1)CCN(C(=O)c1ccccc1)C3c1cccc(Br)c1` (stereo not given), the half-inhibitory concentration (IC50) is 11.9 µM.

For the compound `COc1ccc2[nH]c3c(c2c1)CCN(C(=O)c1ccccc1)C3c1ccccc1Cl` (stereo not given), the IC50 came to 27.2 µM.

As for `COc1ccc2[nH]c3c(c2c1)CCN(C(=O)c1ccc(F)cc1)C3c1ccccc1` (stereo not given), the IC50 stood at 12.7 µM.

For `COc1ccc2[nH]c3c(c2c1)CCN(C(=O)c1cccc(F)c1)C3c1ccccc1` (stereo not given), the IC50 was found to be 9.27 µM.

Consider `COc1ccc2[nH]c3c(c2c1)CCN(C(=O)c1ccccc1F)C3c1ccccc1` (stereo not given), for which the IC50 worked out at 18.7 µM.

The same assay, now with this note: epithelial cell.
Regarding `COc1ccc2[nH]c3c(c2c1)CCN(C(=O)CCc1ccccc1)C3c1ccc(Cl)c(Cl)c1` (single isomer, unassigned; (+)), the 50% inhibitory concentration (IC50) turned out to be 0.65 µM.

For the compound `COc1ccc2[nH]c3c(c2c1)CCN(C(=O)CCc1ccccc1)C3c1ccc(Cl)c(Cl)c1` (single isomer, unassigned; (-)), the IC50 is 16.1 µM.

The target in another assay is DNA topoisomerase 2-alpha (Homo sapiens) (UniProt P11388). Put plainly: Inhibition of TOP2 (unknown origin) assessed as fractured DNA fragments using supercoiled plasmid DNA at 100 uM relative to etoposide.
Conditions: not given
The method in brief: as §1
With `COc1cc([C@@H]2c3cc4c(cc3[C@@H](O[C@@H]3O[C@@H]5CO[C@@H](C)O[C@H]5[C@H](O)[C@H]3O)[C@H]3COC(=O)[C@H]23)OCO4)cc(OC)c1O`, the inhibition result is “Active”.

The next assay shares this target. Description: Inhibition of TOP2 (unknown origin) assessed as fractured DNA fragments using supercoiled plasmid DNA at 50 uM relative to etoposide.
Conditions: not given
Consider `COc1cc([C@@H]2c3cc4c(cc3[C@@H](O[C@@H]3O[C@@H]5CO[C@@H](C)O[C@H]5[C@H](O)[C@H]3O)[C@H]3COC(=O)[C@H]23)OCO4)cc(OC)c1O`, for which the inhibition entry was “Active”.
